Experiments:
[1] = system: Imidazoleglycerol-phosphate dehydratase (His3p); details: cited from earlier work
[2] = system: yeast cells; assay: Cellular growth in the presence of varying concentrations of 3-AT; format: cell-based, budding yeast Saccharomyces cerevisiae; details: 30°C, three to five days
How it was run: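 BY4742-background strains (MATα his3Δ1 leu2Δ0 lys2Δ0 ura3Δ0; isogenic MATa dot1Δ or hmt1Δ) made HIS+ by transformation with a 1.75 kb HIS3 fragment. GCN5 deleted with a gcn5::hisG-URA3-hisG fragment. Log-phase cells from rich medium were serially diluted, spotted onto SC –His plates containing varying 3-AT concentrations, and scored for growth.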

[3] = target: Hmt1p (Saccharomyces cerevisiae, UniProt P38074); assay: Kinetic studies of Hmt1p-mediated H4 peptide methylation; format: biochemical, budding yeast Saccharomyces cerevisiae; details: peptide 0.01 to 10 μM, 3.3 μM 3H-SAM, app. 25 ng GST-Hmt1p, pH 8.0, 30°C, 3 min; Hanes/Wolffe plot; average, n ranging from 2 to 8
Sequence of Hmt1p (P38074 whole entry): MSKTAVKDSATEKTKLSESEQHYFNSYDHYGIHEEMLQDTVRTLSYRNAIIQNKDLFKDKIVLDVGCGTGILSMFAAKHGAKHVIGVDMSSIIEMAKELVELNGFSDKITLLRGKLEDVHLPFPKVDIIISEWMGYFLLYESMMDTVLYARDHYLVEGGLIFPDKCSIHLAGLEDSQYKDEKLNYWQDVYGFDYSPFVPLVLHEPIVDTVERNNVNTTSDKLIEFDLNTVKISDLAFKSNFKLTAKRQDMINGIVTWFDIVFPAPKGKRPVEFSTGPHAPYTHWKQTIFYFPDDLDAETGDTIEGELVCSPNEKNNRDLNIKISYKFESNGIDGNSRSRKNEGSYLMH

Compound	inhibition of Imidazoleglycerol-phosphate dehydratase [1]	sensitivity to 3-AT, dot1 deletion ([2]; dot1! cells, SC -His plates)	sensitivity to 3-AT, gcn5 deletion ([2]; gcn5! cells, SC -His plates)	resistance to 3-AT, gcn5 hmt1 double knockout ([2]; gcn5! hmt1! cells vs gcn5! strain, SC -His plates)	sensitivity to 3-AT, hmt1 deletion ([2]; hmt1! cells, 20- and 40-mM 3-AT plates, SC -His)	Km [3]
Nc1nc[nH]n1 [3-AT, 3-amino-1,2,4-triazole]	competitive inhibitor	did not have an obvious effect	hypersensitive	significantly higher resistance to 3-AT	sustain higher concentrations of 3-AT	
Ac.K8: synthetic histone H4 peptide (residues 1–18) with acetyllysine at position 8						0.059 ± 0.02 µM

From paper PMC2791397 (Biochimica et biophysica acta, 2009)
